Rows were chosen to be rich in hits. Some 1% of all compounds tested hit in one or more screens of this group.
Yeast tox: Inhibitors of S. cerevisiae growth, toxicity. S. cerevisiae wild-type growth, A595 turbidity, 16 h. growth inhibition, % at 25 µM (by protocol). actives 0.3% (n = 30,000). AID 685;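 active = mutant and wild-type yeast strains alike exhibit over 30% growth inhibition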;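 note: 0% = untreated cell controls and 100% = YPD media blanks without cells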
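system = S. cerevisiae wild-type or eIF2Bepsilon-R284H mutant strain | buffer or medium = YPD medium | dosing = one dose, 25 µM compound, 0.2% DMSO | schedule = 16 h at 30 °C | measured by = A595 turbidity | evaluation = growth inhibition (%) versus cell controls and blanks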
Yeast eIF2B: modulators of yeast eIF2B activity. S. cerevisiae eIF2B-epsilon R284H, GCN4-lacZ luminescence. inhibition, % at 25 µM (by protocol). actives 0.91% (n = 27,000). AID 688;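 active = mutant luminescence inhibited past about 50% while wild type luminescence and mutant growth stay under set limits, limit read from the data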
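Assay system: yeast eIF2B-epsilon R284H mutant carrying GCN4–beta-galactosidase fusion / Buffer or medium: YPD / Incubation: 16 h growth with compound at 30 °C, 90 min Beta-Glo step / Detection: Beta-Glo luminescence after Z-buffer lysis, growth by 595 nm absorbance / Read-out: % inhibition of reporter signal and growth versus controls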
Starred values were filed as active, the others as inactive; x = no result given.

SMILES | Yeast tox | Yeast eIF2B
Cc1cccc(-c2nnc(SCC#N)n2Cc2ccccc2)c1 | -15 | 64*
Cc1cc(NCc2ccc(F)cc2Cl)n2nnnc2n1 | 16 | 64*
O=C(CCN1C(=O)C2C3C=CC(C3)C2C1=O)Nc1ccccn1 (stereo not drawn) | 6 | 7
CC(=O)OC(C(=O)N1CCN(c2ccccc2F)CC1)c1ccccc1 (stereo not drawn) | -2 | -26
CCn1c(C(=O)NCc2ccccn2)cc2sccc21 | 16 | -13
Cc1cccc(N2C(=O)C3C4C=CC(C4)C3C2=O)c1 (stereo not drawn) | -6 | 57*
Cc1ccc2c(c1)N(CCC(=O)NCc1ccccn1)C(=O)CO2 | 12 | 21
COc1cc(SC)ccc1C(=O)OC1CCOC1=O (stereo not drawn) | 7 | 9
O=C(NCC1CCCO1)c1ccccc1 (stereo not drawn) | 12 | 5
Cc1ccc(-c2cc(C(=O)Nc3c(C)n(C)n(-c4ccccc4)c3=O)[nH]n2)c(O)c1 | -14 | x
O=C(COC(=O)CCc1ccc(S(=O)(=O)N2CCOCC2)cc1)Nc1ccc(Cl)cn1 | 10 | 17
O=C(C1CCCN1S(=O)(=O)c1ccc(Cl)cc1)N1CCOCC1 (stereo not drawn) | 14 | 16
CC(=O)N1CCN(c2ccc(Oc3nc(-c4ccccc4)nc4ccccc34)cc2)CC1 | -35 | 12
Cc1cc(NC(=O)C(=O)NCCN2CCN(C(=O)c3cccs3)CC2)ccc1Br | -30 | -35
CCn1c(SCC(=O)c2[nH]c(C)c(C(C)=O)c2C)nnc1-c1cccs1 | -17 | -8
O=C(/C=C/c1ccccc1Cl)c1cccnc1 | 48* | x
Cn1c(=O)c(=O)n(C)c2cc(S(=O)(=O)N3CCCCCC3)ccc21 | 0 | 58*
CCn1c(NCc2cccc(OC)c2OC)nc2ccccc21 | 5 | 18
CC1CCN(S(=O)(=O)c2cccc(-c3cn4cc(Cl)ccc4n3)c2)CC1 | 5 | 27
CCOc1cc(S(=O)(=O)N2CCCCC2)ccc1F | 16 | 3
C=CCNC(=O)C12CC3(C)CC(C)(CC(C)(C3)C1)C2 | 12 | 19
CC(=O)Nc1ccc(NC(=O)CSc2nnc(-c3ccco3)n2Cc2ccco2)cc1 | -10 | 12
COCCOC(=O)CC1=NC(=O)CS1 | 21 | 1
Nn1c(CSc2nc3ccccc3o2)nnc1CSc1nc2ccccc2o1 | -20 | 61*
O=C(O)CCCCCCCCCC(=O)c1cccs1 | 9 | 36
SMILES | Yeast tox | Yeast eIF2B
COCc1nnc(NC(=O)CC(c2ccccc2)c2ccccc2)s1 | -16 | -28
CCOC(=O)c1sc(C)c(C(=O)NC2CCCCC2)c1N | -23 | 19
N#CCCN(C(=O)CSc1nc(-c2ccccc2)cn1N)c1ccc(F)cc1 | 11 | x
CC(=O)/C(C(=N)N1CCN(c2cccc(Cl)c2)CC1)=C(\C)O | x | 61*
Cn1c(=O)c2c(nc(Sc3nc4ccccc4n3CC(=O)N3CCCCC3)n2C)n(C)c1=O | 30 | 12
Oc1ccccc1-c1cc(-c2ccc3c(c2)OCCO3)n[nH]1 | x | 51*
O=C(OCn1ncc(Br)c(Br)c1=O)c1c(F)cccc1F | 82* | x
CC(C)NC(=O)c1cc(-c2cccs2)on1 | 18 | 24
CCNC(=O)N1C(CC(=O)OCC)C(=O)NC2CCCCC21 (stereo not drawn) | -6 | -6
Cc1ccc(-c2nn(C)c(=O)c3ccccc23)cc1CNC(=O)c1ccco1 | -8 | 1
O=C1CC(O)(C(F)F)Oc2ccc3ccccc3c21 (stereo not drawn) | 16 | 53*
O=C1CCCc2c1cc(C(=O)NCc1ccco1)c(=O)n2-c1ccccc1 | -4 | 13
O=C(NC1CCCC1)C(c1ccccc1)N(Cc1ccco1)C(=O)Cc1cccs1 (stereo not drawn) | 0 | 57*
O=C(CCN1CCN(C(=O)c2ccco2)CC1)Nc1ccc(F)cc1 | -14 | 69*
CC(=O)c1ccccc1OCC(O)CN1CCN(C(c2ccccc2)c2ccccc2)CC1 (stereo not drawn) | -8 | 30
CC1=C(C)/C(=N\OS(=O)(=O)c2ccccc2)C=CC1=O | 100* | 89
O=C(CSc1nc(O)cc(=O)n1-c1ccccc1)NC1CCCCC1 | 4 | x
Nc1nc2ccc(-c3nc4ccccc4o3)cc2s1 | 21 | 24
CN(CCOC(=O)c1ccc2c(c1)OCCO2)C(C)(C)C | x | -2
O=C(CCS(=O)NCc1ccccc1)NCc1ccccc1 (stereo not drawn) | 1 | 10
Clc1ccc(C(c2ccccc2)N2CCNCC2)cc1 (stereo not drawn) | 7 | x
O=C1C(=O)c2ccc(-c3ccccc3)cc2-c2ccccc21 | 38 | 43
C=CCn1c(N)cc(=O)nc1SCC(=O)Nc1ccccc1 | -11 | 58*
Clc1ccc(Nc2nc(-c3cccnc3)cs2)cc1 | 5 | 20

Source: PubChem
